What was measured:
Histone deacetylase 2 = Histone deacetylase 2 (Homo sapiens, UniProt Q92769); assay: Inhibition of HDAC2 (unknown origin)
[1] = biological target: T1, Class 1 histone deacetylase (Homo sapiens, UniProt Q13547+O15379+Q92769+Q9BY41); assay: Inhibition of Class 1 HDAC in VSV-G-pseudotyped HIV infected human 2C4 cell Jurkat model assessed as reactivation of HIV latency in presence of 0.1% NHS by fluorescent reporter gene assay
How it was run: (§1)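 Latently infected Jurkat 2C4 cells (HIV latency model) were tested for reactivation of silenced provirus in parallel at two normal human serum levels: 0.1% and 5%. The paired runs gauge the potency shift from plasma protein binding.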

[2] = biological target: T1, Class 1 histone deacetylase; assay: Inhibition of Class 1 HDAC in VSV-G-pseudotyped HIV infected human 2C4 cell Jurkat model assessed as reactivation of HIV latency in presence of 5% NHS by fluorescent reporter gene assay; how it was run: as §1
Histone deacetylase 8 = biological target: T2, Histone deacetylase 8 (Homo sapiens, UniProt Q9BY41); assay: Inhibition of HDAC8 (unknown origin)
T2 sequence (Q9BY41 whole entry): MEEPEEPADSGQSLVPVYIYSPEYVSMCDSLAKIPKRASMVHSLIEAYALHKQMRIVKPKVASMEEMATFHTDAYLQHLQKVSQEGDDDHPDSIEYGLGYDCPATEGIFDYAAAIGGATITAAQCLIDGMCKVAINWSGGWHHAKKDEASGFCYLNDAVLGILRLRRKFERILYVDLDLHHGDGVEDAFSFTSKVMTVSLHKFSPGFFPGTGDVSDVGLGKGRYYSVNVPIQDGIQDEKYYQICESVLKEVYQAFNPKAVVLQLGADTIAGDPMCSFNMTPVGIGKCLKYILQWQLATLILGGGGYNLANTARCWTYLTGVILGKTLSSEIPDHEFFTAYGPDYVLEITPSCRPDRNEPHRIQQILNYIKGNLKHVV

Histone deacetylase 3 = Histone deacetylase 3 (Homo sapiens, UniProt O15379); assay: Inhibition of HDAC3 (unknown origin)
Chain of Histone deacetylase 3 (O15379 whole entry): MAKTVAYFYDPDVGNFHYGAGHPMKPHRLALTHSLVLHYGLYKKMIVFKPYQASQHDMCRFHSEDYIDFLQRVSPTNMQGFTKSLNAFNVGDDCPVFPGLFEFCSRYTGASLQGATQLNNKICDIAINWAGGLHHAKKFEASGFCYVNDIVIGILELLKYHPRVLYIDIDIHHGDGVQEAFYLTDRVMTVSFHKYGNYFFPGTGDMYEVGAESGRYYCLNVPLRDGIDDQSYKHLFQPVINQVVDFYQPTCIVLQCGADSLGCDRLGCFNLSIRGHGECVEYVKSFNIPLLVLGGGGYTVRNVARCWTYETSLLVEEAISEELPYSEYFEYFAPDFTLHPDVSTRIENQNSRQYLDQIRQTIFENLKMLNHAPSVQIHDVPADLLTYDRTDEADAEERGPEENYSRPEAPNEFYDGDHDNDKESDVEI

[3] = biological target: T3, Protein deacetylase HDAC6 (Homo sapiens, UniProt Q9UBN7); assay: Inhibition of HDAC6 (unknown origin)
T3 sequence (Q9UBN7 whole entry): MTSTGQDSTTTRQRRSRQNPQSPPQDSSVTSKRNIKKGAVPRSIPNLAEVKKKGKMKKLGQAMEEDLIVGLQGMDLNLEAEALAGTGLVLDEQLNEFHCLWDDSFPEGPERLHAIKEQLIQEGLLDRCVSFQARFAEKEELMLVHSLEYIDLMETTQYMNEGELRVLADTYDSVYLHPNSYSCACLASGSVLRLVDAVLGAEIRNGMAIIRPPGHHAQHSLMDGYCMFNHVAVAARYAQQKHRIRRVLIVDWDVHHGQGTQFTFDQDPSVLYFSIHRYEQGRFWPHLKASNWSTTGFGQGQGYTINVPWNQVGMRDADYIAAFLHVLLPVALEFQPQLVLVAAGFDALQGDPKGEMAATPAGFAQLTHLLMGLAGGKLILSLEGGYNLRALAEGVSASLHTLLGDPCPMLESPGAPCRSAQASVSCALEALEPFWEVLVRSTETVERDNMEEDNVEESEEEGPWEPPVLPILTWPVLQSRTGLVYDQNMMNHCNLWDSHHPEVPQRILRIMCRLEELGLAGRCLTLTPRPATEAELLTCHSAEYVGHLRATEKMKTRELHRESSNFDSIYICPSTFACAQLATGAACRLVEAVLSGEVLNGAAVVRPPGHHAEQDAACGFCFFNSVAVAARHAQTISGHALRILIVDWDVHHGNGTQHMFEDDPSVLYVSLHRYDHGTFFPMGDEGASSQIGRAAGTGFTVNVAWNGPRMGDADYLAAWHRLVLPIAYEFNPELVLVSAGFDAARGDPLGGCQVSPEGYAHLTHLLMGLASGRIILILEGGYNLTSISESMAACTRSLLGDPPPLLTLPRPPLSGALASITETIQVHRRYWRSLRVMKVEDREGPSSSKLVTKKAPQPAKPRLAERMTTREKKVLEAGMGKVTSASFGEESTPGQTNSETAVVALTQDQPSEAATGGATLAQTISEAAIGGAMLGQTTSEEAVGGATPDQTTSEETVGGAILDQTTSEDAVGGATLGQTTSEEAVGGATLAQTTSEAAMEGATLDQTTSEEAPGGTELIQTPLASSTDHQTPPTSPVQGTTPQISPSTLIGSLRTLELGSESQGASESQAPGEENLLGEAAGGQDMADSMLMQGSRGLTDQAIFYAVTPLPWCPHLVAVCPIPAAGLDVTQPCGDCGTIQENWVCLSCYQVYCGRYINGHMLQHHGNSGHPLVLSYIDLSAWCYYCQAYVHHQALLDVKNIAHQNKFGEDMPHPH

Histone deacetylase 1 = Histone deacetylase 1 (Homo sapiens, UniProt Q13547); assay: Inhibition of HDAC1 (unknown origin)
Chain of Histone deacetylase 1 (Q13547 whole entry): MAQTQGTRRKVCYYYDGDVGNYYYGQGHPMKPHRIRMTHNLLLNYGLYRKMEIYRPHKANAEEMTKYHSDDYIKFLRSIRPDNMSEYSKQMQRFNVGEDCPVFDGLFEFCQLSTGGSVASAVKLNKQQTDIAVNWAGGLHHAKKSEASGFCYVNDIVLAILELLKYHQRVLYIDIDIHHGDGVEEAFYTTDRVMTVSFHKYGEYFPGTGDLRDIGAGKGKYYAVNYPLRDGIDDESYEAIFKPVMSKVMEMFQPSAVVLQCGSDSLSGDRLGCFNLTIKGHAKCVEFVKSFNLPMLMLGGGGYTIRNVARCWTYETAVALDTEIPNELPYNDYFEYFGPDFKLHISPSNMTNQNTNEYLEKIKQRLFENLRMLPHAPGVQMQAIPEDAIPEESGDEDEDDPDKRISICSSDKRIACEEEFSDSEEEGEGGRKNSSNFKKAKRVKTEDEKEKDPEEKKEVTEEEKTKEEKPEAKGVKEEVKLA

Chain of Histone deacetylase 2 (Q92769 whole entry): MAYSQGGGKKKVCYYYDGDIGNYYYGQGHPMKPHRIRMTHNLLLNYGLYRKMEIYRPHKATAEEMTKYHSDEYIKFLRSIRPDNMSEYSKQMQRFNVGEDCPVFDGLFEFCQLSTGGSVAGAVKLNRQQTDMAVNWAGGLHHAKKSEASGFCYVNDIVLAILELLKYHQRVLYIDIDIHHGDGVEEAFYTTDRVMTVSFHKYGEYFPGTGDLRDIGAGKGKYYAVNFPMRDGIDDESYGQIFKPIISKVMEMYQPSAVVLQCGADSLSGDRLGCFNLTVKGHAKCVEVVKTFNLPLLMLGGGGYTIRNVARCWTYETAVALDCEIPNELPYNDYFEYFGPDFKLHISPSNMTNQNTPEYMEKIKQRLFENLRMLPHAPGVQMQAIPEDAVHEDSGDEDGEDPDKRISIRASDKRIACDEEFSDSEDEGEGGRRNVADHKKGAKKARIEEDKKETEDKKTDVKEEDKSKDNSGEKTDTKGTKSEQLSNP

SMILES	IC50 (Histone deacetylase 2) [nM]	EC50 [1] [nM]	EC50 [2] [nM]	IC50 (Histone deacetylase 8) [nM]	IC50 (Histone deacetylase 3) [nM]	IC50 [3] [nM]	IC50 (Histone deacetylase 1) [nM]
CCC(=O)CCCCC[C@H](NC(=O)[C@H]1CC12CCN(C)CC2)c1[nH]c(-c2ccc(C(F)(F)F)cc2)nc1C#N	15.6	107	175	19200	1.9	8250	3.7
CCC(=O)CCCCC[C@H](NC(=O)[C@H]1CC12CCN(C)CC2)c1[nH]c(-c2ccc(-c3cccnc3)cc2)nc1C#N	1.7	77	55	12600	0.3	9470	0.2
CCC(=O)CCCCC[C@H](NC(=O)[C@H]1CC12CCN(C)CC2)c1[nH]c(-c2ccc(F)cc2)nc1C(N)=O	6.3	166	276	6800	0.9	17600	0.6
CCC(=O)CCCCCC(NC(=O)c1cncs1)c1[nH]c(-c2ccccc2)nc1C(N)=O (stereo not drawn)	26.7	154	537	4700		16400	7.2
CCC(=O)CCCCCC(NC(=O)c1cncs1)c1[nH]c(-c2ccccc2)nc1C(=O)NC (stereo not drawn)	91.4	570	1804	7470	4.7	29200	27.6
CCC(=O)CCCCCC(NC(=O)c1cncs1)c1[nH]c(-c2ccccc2)nc1C(=O)N1CCOCC1 (stereo not drawn)	159	2729	3771	16800	19.1	19000	43.6
CCC(=O)CCCCC[C@H](NC(=O)[C@H]1CC12CCN(C)CC2)c1[nH]c(-c2cccnc2OC)nc1C#N	229	2112	1669	38100	34.8	17100	58.9
CCC(=O)CCCCC[C@H](NC(=O)c1cncs1)c1[nH]c(-c2ccc(F)cc2)nc1C#N	51.3	254	1111	12300	3.1	> 45000	10.6
CCC(=O)CCCCC[C@H](NC(=O)[C@H]1CC12CCN(C)CC2)c1[nH]c(-c2ccc(F)cc2F)nc1C#N	155	1233	1260	20700	18.9	14800	35.2
CCC(=O)CCCCC[C@H](NC(=O)c1ccon1)c1[nH]c(-c2ccc(F)cc2)nc1C#N	164	558	2726	16200	12.1	> 45000	35.6
CCC(=O)CCCCC[C@H](NC(=O)[C@H]1CC12CCN(C)CC2)c1[nH]c(-c2ccc3nc(C)ccc3c2)nc1C#N	1.5	105	97	9830	0.2	6300	0.3
CCC(=O)CCCCC[C@H](NC(=O)[C@H]1CC12CCN(C)CC2)c1[nH]c(-c2cc3ccccc3nc2OC)nc1C#N	177	548	1351	> 45000	101	8970	97.9

— ChEMBL document CHEMBL4665726, “Development of a selective HDAC inhibitor aimed at reactivating the HIV latent reservoir” (Bioorg Med Chem Lett, 2020)
